Active and inactive are the calls of the source. The rule behind the calls is not given here.
Assays:
[1] = biological target: Metabotropic glutamate receptor 7 (Rattus norvegicus, UniProt P35400); experiment: Negative allosteric modulation of rat mGlu7 receptor expressed in HEK cells harboring Ga15 assessed as reduction in L-AP4-induced calcium flux preincubated for 142 secs followed by agonist addition and measured after 120 secs by Fluo-4-AM-dye based fluorescence assay; assay type: functional, cell-based
Sequence of Metabotropic glutamate receptor 7 (P35400 whole entry): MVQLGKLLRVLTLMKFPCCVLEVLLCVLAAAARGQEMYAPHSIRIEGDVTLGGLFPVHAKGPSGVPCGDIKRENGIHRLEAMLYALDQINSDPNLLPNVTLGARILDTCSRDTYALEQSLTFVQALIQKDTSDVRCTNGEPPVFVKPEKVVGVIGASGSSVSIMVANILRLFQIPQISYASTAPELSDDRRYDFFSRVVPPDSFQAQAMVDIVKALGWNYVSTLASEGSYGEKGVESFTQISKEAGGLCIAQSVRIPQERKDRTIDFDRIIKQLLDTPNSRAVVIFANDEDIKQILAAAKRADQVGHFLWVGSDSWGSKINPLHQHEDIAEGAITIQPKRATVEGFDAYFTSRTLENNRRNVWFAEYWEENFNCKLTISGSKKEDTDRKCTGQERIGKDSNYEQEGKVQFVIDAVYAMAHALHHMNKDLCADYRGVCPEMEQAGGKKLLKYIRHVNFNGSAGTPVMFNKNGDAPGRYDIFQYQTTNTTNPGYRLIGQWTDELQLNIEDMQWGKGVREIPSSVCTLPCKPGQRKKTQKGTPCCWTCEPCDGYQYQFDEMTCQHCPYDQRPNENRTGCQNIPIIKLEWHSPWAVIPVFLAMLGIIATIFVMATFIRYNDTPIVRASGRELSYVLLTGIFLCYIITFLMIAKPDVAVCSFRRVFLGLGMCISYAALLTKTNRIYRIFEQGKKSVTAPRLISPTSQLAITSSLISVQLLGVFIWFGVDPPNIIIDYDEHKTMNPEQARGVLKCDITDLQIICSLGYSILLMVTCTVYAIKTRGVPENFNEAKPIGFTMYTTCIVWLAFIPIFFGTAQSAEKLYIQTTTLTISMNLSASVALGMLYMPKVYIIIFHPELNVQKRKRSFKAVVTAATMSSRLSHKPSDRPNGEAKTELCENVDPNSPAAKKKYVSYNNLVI

[2] = Fraction unbound in Sprague-Dawley rat plasma at 0.2 to 0.25 mg/kg, iv via cassette dosing measured up to 24 hrs post dose by LC/MS/MS analysis; assay type: ADME, organism-based; conditions: for fraction unbound at 24 h: Sprague-Dawley, plasma
[3] = Unbound fraction in Sprague-Dawley rat brain at 0.2 to 0.25 mg/kg, iv via cassette dosing measured up to 24 hrs post dose by LC/MS/MS analysis; assay type: ADME, organism-based
[4] = Brain to plasma permeability coefficient, Kp of the compound in Sprague-Dawley rat at 0.2 to 0.25 mg/kg, iv via cassette dosing measured up to 24 hrs post dose by LC/MS/MS analysis; assay type: ADME, organism-based
In short: (§1)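 Rat IV cassette study of plasma:brain levels. Brain Kp taken as total brain:plasma; Kp,uu corrected with the rat brain homogenate unbound fraction.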

[5] = Drug level in Sprague-Dawley rat cerebrospinal fluid at 30 mg/kg, ip measured at 1 hr post dose by LC/MS/MS analysis; assay type: ADME, organism-based; conditions: read-out: Drug uptake
In short: (§2)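 Rat tissue distribution after a single 30 mg/kg ip dose, with compound measured in plasma, brain and CSF. Kp taken as tissue:plasma total ratio. Unbound levels used plasma protein binding and brain homogenate binding fractions.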

[6] = Plasma concentration in C57Bl/6J mouse at 3 mg/kg, ip measured at 1 hr post dose by LC/MS/MS analysis; assay type: ADME, organism-based
In short: (§3)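 Mouse pharmacokinetic assessment at 3 mg/kg ip, sampled at the 1 h time point used in the behavioural tests.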

[7] = Brain to plasma permeability coefficient, Kp of the compound in Sprague-Dawley rat at 30 mg/kg, ip measured at 1 hr post dose by LC/MS/MS analysis; assay type: ADME, organism-based; in short: as §2
[8] = Unbound brain to plasma concentration ratio in Sprague-Dawley rat at 30 mg/kg, ip measured at 1 hr post dose by LC/MS/MS analysis; assay type: ADME, organism-based; in short: as §2
Mus musculus [9] = experiment: Reduction in locomotive activity in C57Bl/6J mouse assessed as reduction in total distance traveled in maze at 10 mg/kg, ip after 120 secs by elevated zero maze assay; assay type: ADME, organism-based; conditions: in vivo, 2 min
In short: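 Elevated zero maze in mice dosed intraperitoneally; locomotion read as total distance traveled. Analysis by one-way ANOVA with Bonferroni post hoc test between doses.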

[10] = Total plasma concentration in Sprague-Dawley rat at 30 mg/kg, ip measured at 1 hr post dose by LC/MS/MS analysis; assay type: ADME, organism-based; in short: as §2
[11] = biological target: Metabotropic glutamate receptor 5 (Homo sapiens, UniProt P41594); experiment: Negative allosteric modulation of mGlu5 receptor (unknown origin)
Mus musculus [12] = experiment: Anxiolytic-like activity in C57Bl/6J mouse assessed as suppression of marble burying activity at 3 mg/kg, ip administered 45 mins before habituation for 15 mins and measured following 30 mins interval by marble burying assay; assay type: functional, organism-based
In short: (§4)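 Mouse marble-burying assay, ip dosing of test agent or fluoxetine, counting marbles buried. Analysis by one-way ANOVA with Dunnett's post hoc test against vehicle, plus Grubb's outlier test.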

[13] = biological target: Metabotropic glutamate receptor 8 (Homo sapiens, UniProt O00222); experiment: Negative allosteric modulation of mGlu8 receptor (unknown origin)
Sequence of Metabotropic glutamate receptor 8 (O00222 whole entry): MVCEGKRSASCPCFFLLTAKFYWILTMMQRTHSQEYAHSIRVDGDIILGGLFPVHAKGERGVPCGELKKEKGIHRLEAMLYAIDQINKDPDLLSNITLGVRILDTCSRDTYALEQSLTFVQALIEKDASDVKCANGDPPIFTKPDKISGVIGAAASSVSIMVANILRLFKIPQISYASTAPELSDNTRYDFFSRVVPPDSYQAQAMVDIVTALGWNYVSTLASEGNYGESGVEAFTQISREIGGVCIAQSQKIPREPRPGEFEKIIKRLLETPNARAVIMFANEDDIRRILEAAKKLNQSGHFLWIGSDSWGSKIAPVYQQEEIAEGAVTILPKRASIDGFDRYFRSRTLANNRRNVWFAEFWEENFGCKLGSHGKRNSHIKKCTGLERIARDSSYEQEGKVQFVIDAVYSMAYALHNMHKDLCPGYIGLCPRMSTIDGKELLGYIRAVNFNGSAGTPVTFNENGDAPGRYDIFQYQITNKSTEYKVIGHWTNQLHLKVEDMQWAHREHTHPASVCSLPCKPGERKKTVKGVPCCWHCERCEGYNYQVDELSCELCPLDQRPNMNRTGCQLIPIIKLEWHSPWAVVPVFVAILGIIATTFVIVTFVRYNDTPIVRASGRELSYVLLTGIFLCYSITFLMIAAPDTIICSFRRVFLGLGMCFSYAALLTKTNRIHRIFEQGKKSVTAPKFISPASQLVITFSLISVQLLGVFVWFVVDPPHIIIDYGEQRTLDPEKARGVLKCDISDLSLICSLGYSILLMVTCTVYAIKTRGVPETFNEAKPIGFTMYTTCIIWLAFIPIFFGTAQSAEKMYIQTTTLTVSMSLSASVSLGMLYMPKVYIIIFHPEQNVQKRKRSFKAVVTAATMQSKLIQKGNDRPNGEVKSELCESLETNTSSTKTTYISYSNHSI

[14] = biological target: Metabotropic glutamate receptor 1 (Homo sapiens, UniProt Q13255); experiment: Negative allosteric modulation of mGlu1 receptor (unknown origin)
Sequence of Metabotropic glutamate receptor 1 (Q13255 whole entry): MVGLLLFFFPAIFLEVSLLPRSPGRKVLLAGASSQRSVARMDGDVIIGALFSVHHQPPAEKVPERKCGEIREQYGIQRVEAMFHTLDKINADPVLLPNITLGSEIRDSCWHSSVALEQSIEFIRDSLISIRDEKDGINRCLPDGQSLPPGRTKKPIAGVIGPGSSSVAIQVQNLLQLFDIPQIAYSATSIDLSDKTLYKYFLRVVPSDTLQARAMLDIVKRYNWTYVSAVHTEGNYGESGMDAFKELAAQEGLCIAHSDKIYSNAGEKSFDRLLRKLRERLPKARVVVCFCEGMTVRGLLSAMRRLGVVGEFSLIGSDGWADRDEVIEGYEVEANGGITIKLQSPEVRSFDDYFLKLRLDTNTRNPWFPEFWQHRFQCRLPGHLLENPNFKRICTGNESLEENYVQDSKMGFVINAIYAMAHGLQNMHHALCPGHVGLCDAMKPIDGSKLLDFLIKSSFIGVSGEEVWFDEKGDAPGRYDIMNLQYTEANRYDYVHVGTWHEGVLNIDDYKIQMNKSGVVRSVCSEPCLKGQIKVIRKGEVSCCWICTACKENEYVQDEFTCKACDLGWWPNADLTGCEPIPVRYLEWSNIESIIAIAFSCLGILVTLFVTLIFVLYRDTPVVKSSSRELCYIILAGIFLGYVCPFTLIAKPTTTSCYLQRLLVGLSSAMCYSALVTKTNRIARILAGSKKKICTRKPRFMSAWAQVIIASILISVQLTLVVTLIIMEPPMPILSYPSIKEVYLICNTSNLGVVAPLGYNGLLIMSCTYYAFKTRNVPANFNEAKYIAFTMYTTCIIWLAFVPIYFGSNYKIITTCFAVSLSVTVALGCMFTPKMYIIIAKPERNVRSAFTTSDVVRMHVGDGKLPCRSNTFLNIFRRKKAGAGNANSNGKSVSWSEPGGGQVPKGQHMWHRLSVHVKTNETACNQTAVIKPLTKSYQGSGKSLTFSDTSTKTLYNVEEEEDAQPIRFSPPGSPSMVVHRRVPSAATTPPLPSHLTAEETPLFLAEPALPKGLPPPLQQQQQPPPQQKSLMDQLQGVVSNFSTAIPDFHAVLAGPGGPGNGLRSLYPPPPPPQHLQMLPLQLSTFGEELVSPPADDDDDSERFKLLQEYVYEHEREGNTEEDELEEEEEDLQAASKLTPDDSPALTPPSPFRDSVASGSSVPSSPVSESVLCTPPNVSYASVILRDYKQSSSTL

[15] = biological target: Metabotropic glutamate receptor 6 (Homo sapiens, UniProt O15303); experiment: Negative allosteric modulation of mGlu6 receptor (unknown origin)
[16] = Unbound brain concentration in Sprague-Dawley rat at 0.2 to 0.25 mg/kg, iv via cassette dosing measured up to 24 hrs post dose by LC/MS/MS analysis; assay type: ADME, organism-based; conditions: in vivo; in short: as §1
[17] = Drug level in C57Bl/6J mouse cerebrospinal fluid at 3 mg/kg, ip measured at 1 hr post dose by LC/MS/MS analysis; assay type: ADME, organism-based; conditions: read-out: Drug uptake; in short: as §3
[18] = Oral bioavailability in Sprague-Dawley rat at 10 mg/kg measured up to 24 hrs by LC-MS/MS analysis; assay type: ADME, organism-based; conditions: in vivo
In short: (§5)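 Rat discrete pharmacokinetics after iv and po (10 mg/kg) dosing, giving plasma clearance, Vss, half-life and oral bioavailability.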

[19] = Fraction unbound in mouse plasma at 0.2 to 0.25 mg/kg, iv via cassette dosing measured up to 24 hrs post dose by LC/MS/MS analysis; assay type: ADME, organism-based
[20] = Volume of distribution at steady state in Sprague-Dawley rat at 0.2 mg/kg, iv or 10 mg/kg, po measured up to 24 hrs by LC-MS/MS analysis; assay type: ADME, organism-based; conditions: in vivo; in short: as §5
[21] = biological target: Metabotropic glutamate receptor 3 (Homo sapiens, UniProt Q14832); experiment: Negative allosteric modulation of mGlu3 receptor (unknown origin)
[22] = Unbound brain-to-plasma concentration ratio in Sprague-Dawley rat brain at 0.2 to 0.25 mg/kg, iv via cassette dosing measured up to 24 hrs post dose by LC/MS/MS analysis; assay type: ADME, organism-based; in short: as §1
[23] = CSF to plasma permeability coefficient, Kp of the compound in Sprague-Dawley rat at 30 mg/kg, ip measured at 1 hr post dose by LC/MS/MS analysis; assay type: ADME, organism-based; in short: as §2
Mus musculus [24] = experiment: Anti-anxiety activity in ip dosed C57Bl/6J mouse assessed as increase in total time spent in open arms by elevated zero maze assay; assay type: functional; conditions: read-out: MED
In short: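 Mouse elevated zero maze after intraperitoneal dosing at several doses; read-out was total time in open arms. Analysis by one-way ANOVA with Bonferroni post hoc test against vehicle.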

[25] = biological target: Metabotropic glutamate receptor 2 (Homo sapiens, UniProt Q14416); experiment: Negative allosteric modulation of mGlu2 receptor (unknown origin)
Sequence of Metabotropic glutamate receptor 2 (Q14416 whole entry): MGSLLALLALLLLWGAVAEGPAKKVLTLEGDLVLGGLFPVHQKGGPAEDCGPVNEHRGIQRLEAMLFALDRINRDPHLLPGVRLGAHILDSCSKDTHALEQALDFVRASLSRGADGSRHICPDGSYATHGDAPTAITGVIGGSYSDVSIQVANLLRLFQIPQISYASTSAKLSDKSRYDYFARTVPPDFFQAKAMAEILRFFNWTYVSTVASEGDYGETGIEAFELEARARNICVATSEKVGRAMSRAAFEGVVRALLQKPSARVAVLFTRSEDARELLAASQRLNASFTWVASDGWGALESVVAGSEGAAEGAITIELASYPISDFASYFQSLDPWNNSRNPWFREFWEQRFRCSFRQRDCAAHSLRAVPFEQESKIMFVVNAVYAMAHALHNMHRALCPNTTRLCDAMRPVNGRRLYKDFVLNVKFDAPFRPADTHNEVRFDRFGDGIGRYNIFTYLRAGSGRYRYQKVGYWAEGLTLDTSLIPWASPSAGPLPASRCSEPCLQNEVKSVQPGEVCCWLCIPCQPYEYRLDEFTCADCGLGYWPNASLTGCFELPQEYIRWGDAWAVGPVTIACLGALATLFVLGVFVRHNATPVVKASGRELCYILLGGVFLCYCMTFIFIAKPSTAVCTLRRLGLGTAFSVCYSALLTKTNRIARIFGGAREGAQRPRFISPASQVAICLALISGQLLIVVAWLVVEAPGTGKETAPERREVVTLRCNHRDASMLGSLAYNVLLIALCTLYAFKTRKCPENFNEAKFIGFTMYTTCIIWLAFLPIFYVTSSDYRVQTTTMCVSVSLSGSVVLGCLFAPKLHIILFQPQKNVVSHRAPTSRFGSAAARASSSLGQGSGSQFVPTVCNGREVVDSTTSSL

Mus musculus [26] = experiment: Anxiolytic-like activity in C57Bl/6J mouse assessed as suppression of marble burying activity […], ip administered 45 mins before habituation for 15 mins and measured following 30 mins interval by marble burying assay; assay type: functional, organism-based; conditions: 3 mg/kg, in the assay text read “3 mg/kg” for “15 mg/kg”; in short: as §4
[27] = Ratio of drug level in C57Bl/6J mouse cerebrospinal fluid at 3 mg/kg, ip measured at 1 hr post dose by LC/MS/MS analysis to negative allosteric modulation of rat mGlu7 receptor expressed in HEK cells harboring Ga15; assay type: ADME, organism-based; conditions: in vivo
[28] = Half life in Sprague-Dawley rat at 0.2 mg/kg, iv or 10 mg/kg, po measured up to 24 hrs by LC-MS/MS analysis; assay type: ADME, organism-based; conditions: in vivo; in short: as §5
Mus musculus [29] = experiment: Anxiolytic-like activity in C57Bl/6J mouse assessed as increase in total time spent in the light side of the chamber at 3 mg/kg, ip measured during 10-min testing period; assay type: functional, organism-based
In short: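 Mouse light/dark box at 3 mg/kg ip, with fluoxetine 15 mg/kg ip as reference; read-out was total time in the light side. Analysis by one-way ANOVA with Dunnett's post hoc test against vehicle, plus Grubb's outlier test.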

[30] = biological target: 5-hydroxytryptamine receptor 2B (Homo sapiens) (UniProt P41595); experiment: Binding affinity to cloned human 5-HT2B expressed in CHO-K1 cell membranes by radioligand displacement assay
Sequence of 5-hydroxytryptamine receptor 2B (Homo sapiens) (P41595 whole entry): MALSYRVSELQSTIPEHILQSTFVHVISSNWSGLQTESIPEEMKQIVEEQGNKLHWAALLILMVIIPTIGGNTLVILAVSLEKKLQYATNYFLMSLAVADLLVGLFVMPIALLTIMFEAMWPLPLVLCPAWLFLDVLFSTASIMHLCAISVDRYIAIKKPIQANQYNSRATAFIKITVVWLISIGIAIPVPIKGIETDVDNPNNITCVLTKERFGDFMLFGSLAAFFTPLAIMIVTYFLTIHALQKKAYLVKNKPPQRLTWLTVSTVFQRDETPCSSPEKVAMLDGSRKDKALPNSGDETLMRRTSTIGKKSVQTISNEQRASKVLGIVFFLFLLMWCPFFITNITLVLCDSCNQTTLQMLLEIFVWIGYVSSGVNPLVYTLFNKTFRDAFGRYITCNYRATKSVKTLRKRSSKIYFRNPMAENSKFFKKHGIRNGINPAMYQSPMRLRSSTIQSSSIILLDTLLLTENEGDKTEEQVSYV
In short: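 Eurofins lead profiling panel of 68 GPCRs, ion channels and transporters, tested at 10 μM and read as percent activity.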

[31] = Fraction unbound in Sprague-Dawley rat brain at 0.2 to 0.25 mg/kg, iv via cassette dosing measured up to 24 hrs post dose by LC/MS/MS analysis; assay type: ADME, organism-based
[32] = Fraction unbound in Sprague-Dawley rat plasma at 30 mg/kg, ip measured at 1 hr post dose by LC/MS/MS analysis; assay type: ADME, organism-based; conditions: in vivo
[33] = Total brain concentration in Sprague-Dawley rat at 30 mg/kg, ip measured at 1 hr post dose by LC/MS/MS analysis; assay type: ADME, organism-based; conditions: read-out: Drug uptake; in short: as §2
[34] = Total brain concentration in Sprague-Dawley rat at 0.2 to 0.25 mg/kg, iv via cassette dosing measured up to 24 hrs post dose by LC/MS/MS analysis; assay type: ADME, organism-based; conditions: read-out: Drug uptake; in short: as §1
[35] = Fraction unbound in Sprague-Dawley rat brain at 30 mg/kg, ip measured at 1 hr post dose by LC/MS/MS analysis; assay type: ADME, organism-based; conditions: in vivo
[36] = Ratio of drug level in Sprague-Dawley rat cerebrospinal fluid at 30 mg/kg, ip measured at 1 hr post dose by LC/MS/MS analysis to Negative allosteric modulation of rat mGlu7 receptor expressed in HEK cells harboring Ga15; assay type: ADME, organism-based; conditions: in vivo
[37] = biological target: Metabotropic glutamate receptor 4 (Homo sapiens, UniProt Q14833); experiment: Negative allosteric modulation of mGlu4 receptor (unknown origin)
Mus musculus [38] = experiment: Anxiolytic-like activity in C57Bl/6J mouse assessed as increase in total time spent in the light side of the chamber at 15 mg/kg, ip measured during 10-min testing period; assay type: functional, organism-based
In short: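 Mouse light/dark box anxiety model; single ip dose with a 1 h treatment time before testing. Read-out is total time spent in the light side of the chamber versus vehicle-treated controls. Groups compared by one-way ANOVA with Dunnett's post hoc test; all data points screened with Grubb's outlier test.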

## COc1ccc(CCCNc2cc(Cl)ccc2-n2cncn2)cc1OC
[1]
  IC50: > 10000 nM

## COc1cc(C(=O)Nc2cc(OC(F)(F)F)ccc2-n2cncn2)ccc1OCC1CCCC1
[1]
  IC50: 2800 nM

## COc1cc(C(=O)Nc2cc(OC(F)(F)F)ccc2-n2cncn2)ccc1OCC1CCC1
[1]
  IC50: 1400 nM

## COc1cc(C(=O)Nc2cc(OC(F)(F)F)ccc2-n2cncn2)ccc1OCC(C)C
[1]
  IC50: 1200 nM

## COc1ccc(CNc2cc(OC(F)(F)F)ccc2-n2cncn2)cc1OC
[2]
  fraction unbound at 24 h: 0.01 to 0.03
[1]
  IC50: 5900 nM
[3]
  fraction unbound at 24 h: < 0.003

## COc1cc(C(=O)Nc2cc(OC(F)(F)F)ccc2-n2cncn2)ccc1OCc1ccccc1
[1]
  IC50: 3100 nM

## COc1cc(F)c(CCCNc2cc(OC(F)(F)F)ccc2-n2cncn2)cc1OC
[2]
  fraction unbound at 24 h: 0.01 to 0.03
[1]
  IC50: 1300 nM
[3]
  fraction unbound at 24 h: < 0.003

## COc1ccc(CNc2cc(Cl)ccc2-n2cncn2)cc1OC
[1]
  IC50: 7900 nM

## COc1cc(F)c(OCCNc2cc(OC(F)(F)F)ccc2-n2cncn2)cc1OC
[2]
  fraction unbound at 24 h: 0.01 to 0.03
[1]
  IC50: 1200 nM
[3]
  fraction unbound at 24 h: < 0.003

## COc1cc(C(=O)Nc2cc(OC(F)(F)F)ccc2-n2cncn2)ccc1OCC1CC1
[4]
  Kp: 2.35
[5]
  concentration at 1 h: 1300 nM
[6]
  concentration at 1 h: 303 nM
[7]
  Kp: 1.24
[8]
  K(p,uu,brain): 0.38
Mus musculus [9]
  Activity: Toxic
[10]
  concentration at 1 h: 598 nM
[11]
  IC50: > 10 µM
[2]; in vivo, 24 h
  Fu: 0.028
Mus musculus [12]
  Activity: Active
[13]
  IC50: > 10 µM
[14]
  IC50: > 10 µM
[15]
  IC50: > 10 µM
[16]
  Drug uptake(free): 3.4 nM
[17]
  concentration at 1 h: 883 nM
[18]
  F: 74.9%
[19]
  fraction unbound at 24 h: 0.026
[20]
  Vdss: 1.9 L/kg
[21]
  IC50: > 10 µM
[22]
  K(p,uu,brain): 0.75
[1]
  IC50: 350 nM
[23]
  Kp: 2.15
Mus musculus [24]
  minimal effective dose: 3 mg/kg
[25]
  IC50: > 10 µM
Mus musculus [26]
  Activity: Active
[27]
  Ratio: 2.5
[28]
  t1/2: 40 min
[3]
  fraction unbound at 24 h: 0.009
Mus musculus [29]
  Activity: Active
[30]
  Activity: > 50%
[31]
  fraction unbound at 24 h: 0.009
[32]
  Cp(f): 16.7 nM
[33]
  concentration at 1 h: 745 nM
[34]
  concentration at 24 h: 375 nM
[35]
  Drug uptake(free): 6.4 nM
[36]
  Ratio: 3.8
[37]
  IC50: > 10 µM

## COc1ccc(CCCNc2cc(OC(F)(F)F)ccc2-n2cncn2)cc1OC
[2]
  fraction unbound at 24 h: 0.01 to 0.03
[1]
  IC50: 1600 nM
[3]
  fraction unbound at 24 h: < 0.003

## COc1cc(C(=O)Nc2cc(OC(F)(F)F)ccc2-n2cncn2)ccc1OCC(F)(F)F
[1]
  IC50: > 30000 nM

## COc1cc(F)c(OCCNc2cc(Cl)ccc2-n2cncn2)cc1OC
[1]
  IC50: > 10000 nM

## COc1cc(F)c(CCCNc2cc(Cl)ccc2-n2cncn2)cc1OC
[1]
  IC50: > 10000 nM

## CNCCC(Oc1ccc(C(F)(F)F)cc1)c1ccccc1 (centres undefined)
Mus musculus [38]
  Activity: Active
